For series [1], the target named is RNA-directed RNA polymerase (Hepacivirus hominis, UniProt O39930). Briefly: Inhibition of HCV genotype 1b NS5B RNA dependent RNA polymerase. Also on record: species or system Hepatitis C virus subtype 1b.
A short description of series [2]: Inhibition of HCV genotype 1b NS3/4A protease. Also on record: species or system Hepatitis C virus subtype 1b.
In another series the target is T1, Nonstructural protein 5A (Hepatitis C virus, UniProt Q5L478).
T1 sequence (Q5L478 whole entry): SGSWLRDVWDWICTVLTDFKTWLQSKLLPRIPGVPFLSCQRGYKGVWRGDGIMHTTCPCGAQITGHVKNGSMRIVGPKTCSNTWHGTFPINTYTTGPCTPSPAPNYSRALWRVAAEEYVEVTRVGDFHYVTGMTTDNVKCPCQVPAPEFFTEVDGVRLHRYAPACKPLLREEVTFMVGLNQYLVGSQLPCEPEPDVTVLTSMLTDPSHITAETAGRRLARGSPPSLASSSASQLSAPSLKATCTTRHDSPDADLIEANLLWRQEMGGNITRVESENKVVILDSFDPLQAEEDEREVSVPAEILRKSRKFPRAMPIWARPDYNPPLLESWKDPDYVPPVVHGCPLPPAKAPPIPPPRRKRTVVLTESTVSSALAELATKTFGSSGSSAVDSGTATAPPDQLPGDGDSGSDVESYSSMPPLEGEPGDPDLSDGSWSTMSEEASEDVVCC
As to the kind of experiment: Inhibition of HCV genotype 1b NS5A. Also on record: species or system Hepatitis C virus subtype 1b.

Series [3] in a line: Cytotoxicity against rat L6 cells assessed as reduction in cell viability incubated for 6 days by resazurin dye based fluorescence assay. In short, it runs like this:
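Rat skeletal myoblast L6 cells seeded in triplicate at 1 × 10⁴ mL⁻¹ in growth medium containing a range of compound concentrations, 6 days at 37 °C; resazurin added, 8 h further, fluorescence read. CC50 = concentration giving 50% growth inhibition; mean of triplicate experiments ± SEM.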

For a further series, the system named is dengue virus type 2. Briefly: Antiviral activity against DENV 2 16681 infected in human HuH7 cells assessed as reduction in viral replication incubated for 3 days by luciferase reporter gene assay. Particulars: Dengue virus, 16681, Huh-7, 72 h. In kind it is functional, organism-based. A digest of the protocol:
(§1)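 Stable subgenomic replicon cell lines (Huh5-2 HCV 1b Con1 firefly luciferase; Huh7.5-3a S52, Huh7.5-4a ED43; Huh7-D2 DENV2 16681 Renilla luciferase) seeded 1×10^4 cells/well, 24 h at 37 °C, then serial compound dilutions in complete DMEM without G418 for 3 days at 37 °C. Lysate F-Luc or R-Luc (12 μM coelenterazine, pH 7.4 buffer) normalized to Bradford protein, expressed as % of DMSO control. EC50 from nonlinear regression of log concentration.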

Series [4] concerns Hepatitis C virus. Briefly: Antiviral activity against HCV genotype 3a S52 infected in human HuH7.5 cells assessed as reduction in viral replication incubated for 3 days by luciferase reporter gene assay. Format: functional, organism-based, Hepacivirus hominis. Particulars: subtype 3a S52, Huh7.5, 72 h. A digest of the protocol: as §1
Background: A reporter such as luciferase makes a cellular process visible.

Series [5] is described as follows: Cytotoxicity against human HuH5.2 cells assessed as reduction in cell viability incubated for 72 hrs by measuring intracellular ATP levels.
Series [6] can be described thus: Selectivity index, ratio of CC50 for rat L6 cells to EC50 for Trypanosoma brucei 221 bloodstream form. Format: toxicity. As to conditions: read-out: Ratio CC50/EC50. In short, it runs like this:
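T. brucei strain 221 bloodstream forms in modified Iscove's medium diluted to 2.5 × 10⁴ mL⁻¹, eight-point concentration curves at 37 °C; resazurin added after 48 h, further 16 h incubation; fluorescence at excitation 545 nm, emission 590 nm. EC50 and EC90 from triplicate experiments. SI = L6 CC50/EC50.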

For the next series, the system named is Trypanosoma brucei. Briefly: Antitrypanosomal activity against Trypanosoma brucei 221 bloodstream form assessed as inhibition of growth incubated for 4 days by resazurin dye based fluorescence assay. Format: functional, organism-based. As to conditions: Trypanosoma brucei, 221, 96 h.
A short description of series [7]: Selectivity index, ratio of CC50 for human Huh5.2 cells to EC50 for HCV genotype 4a ED43. In kind it is toxicity. Particulars: read-out: Ratio CC50/EC50. A digest of the protocol:
(§2)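 Viability read as intracellular ATP, not MTT: 10^4 Huh5-2 cells/well, after 24 h exposed to compounds 72 h at 37 °C, 5% CO2, lysed, luminescent ATP kit read, ATP normalized to protein. CC50 versus DMSO control via nonlinear regression of log concentration; mean ± SD of three independent experiments in triplicate. SI = CC50/EC50.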

A short description of series [8]: Selectivity index, ratio of CC50 for human Huh5.2 cells to EC50 for HCV genotype 3a S52. Format: toxicity. Particulars: read-out: Ratio CC50/EC50. A digest of the protocol: as §2
Series [9] has as its system Hepatitis C virus. As to the kind of experiment: Antiviral activity against HCV genotype 4a ED43 infected in human HuH7.5 cells assessed as reduction in viral NS5A expression at 2 to 5 uM incubated for 3 days by immunofluorescence assay. Format: functional, organism-based. Particulars: Hepacivirus hominis, subtype 4a ED43. A digest of the protocol: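 Huh7.5-4a replicon cells given serial compound dilutions or DMSO; HCV NS5A detected by indirect immunofluorescence, nuclei stained with propidium iodide as viability control, confocal imaging.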

In series [10] the test system is Hepatitis C virus. As to the kind of experiment: Antiviral activity against HCV genotype 4a ED43 infected in human HuH7.5 cells assessed as reduction in viral RNA at 0.01 to 10 uM incubated for 3 days by qRT-PCR analysis. Particulars: Hepacivirus hominis, subtype 4a ED43. Format: functional, organism-based. A digest of the protocol: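 Huh7.5-4a replicon cells treated with serial dilutions or DMSO; (+) strand HCV RNA quantified by RT-qPCR, normalized to housekeeping gene YWHAZ mRNA, expressed as percentage of solvent-treated control.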
On the technique in general: Real-time PCR tracks product formation cycle by cycle.

For another series, the system named is Trypanosoma cruzi. Briefly: Antitrypanosomal activity against Trypanosoma cruzi strain CL Brener epimastigotes form assessed as inhibition of growth incubated for 4 days by resazurin dye based fluorescence assay. Format: functional, organism-based. Particulars: 96 h. A general note: The colour change of resazurin is a common sign of viable cells or microbes.

A short description of series [11]: Selectivity index, ratio of CC50 for human Huh5.2 cells to EC50 for HCV genotype 1b Con1. As to conditions: read-out: Ratio CC50/EC50. Format: toxicity. A digest of the protocol: as §2
Series [12] can be described thus: Selectivity index, ratio of CC50 for human Huh5.2 cells to EC50 for DENV2 16681. Particulars: read-out: Ratio CC50/EC50. Format: toxicity.
Series [13] concerns Hepatitis C virus. Briefly: Antiviral activity against HCV genotype 4a ED43 infected in human HuH7.5 cells assessed as reduction in viral replication incubated for 3 days by luciferase reporter gene assay. Format: functional, organism-based, Hepacivirus hominis. As to conditions: subtype 4a ED43, Huh7.5, 72 h. A digest of the protocol:
as §1

In series [14] the test system is Hepatitis C virus. Briefly: Antiviral activity against HCV genotype 1b Con1 infected in human HuH5.2 cells assessed as reduction in viral replication incubated for 3 days by luciferase reporter gene assay. Format: functional, organism-based, Hepacivirus hominis. Particulars: subtype 1b Con1, Huh-5-2, 72 h. In short, it runs like this: as §1
Series [15] can be described thus: Selectivity index, ratio of CC50 for rat L6 cells to EC50 for Trypanosoma cruzi strain CL Brener epimastigotes. In kind it is toxicity. Particulars: read-out: Ratio CC50/EC50.

Molecules are shown by their SMILES. Active and inactive are the calls of the source. The calls are words filed in the database; no cut-off is given here.

RNA-directed RNA polymerase, sequence (O39930 whole entry): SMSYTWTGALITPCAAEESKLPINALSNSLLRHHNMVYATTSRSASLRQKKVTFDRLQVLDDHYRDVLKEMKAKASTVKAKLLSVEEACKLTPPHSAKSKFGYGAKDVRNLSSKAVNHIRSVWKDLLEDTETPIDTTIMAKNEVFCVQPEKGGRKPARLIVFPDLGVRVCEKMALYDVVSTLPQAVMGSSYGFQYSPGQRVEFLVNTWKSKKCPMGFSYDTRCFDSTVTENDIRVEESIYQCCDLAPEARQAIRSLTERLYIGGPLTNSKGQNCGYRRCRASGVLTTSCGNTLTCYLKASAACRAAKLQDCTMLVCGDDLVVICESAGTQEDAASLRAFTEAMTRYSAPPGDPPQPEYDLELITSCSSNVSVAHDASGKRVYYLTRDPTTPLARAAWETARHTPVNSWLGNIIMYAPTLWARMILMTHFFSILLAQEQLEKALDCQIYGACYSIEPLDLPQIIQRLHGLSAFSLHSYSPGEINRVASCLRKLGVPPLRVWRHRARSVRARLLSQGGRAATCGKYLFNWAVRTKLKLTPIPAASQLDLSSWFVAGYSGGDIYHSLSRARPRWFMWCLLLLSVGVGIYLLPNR

In general, EC50 refers to the midpoint of the concentration-response curve. On to `COc1c(-c2ccc3cc(NS(C)(=O)=O)ccc3c2)cc(-n2ccc(=O)[nH]c2=O)cc1C(C)(C)C` [DASABUVIR], for which a half-maximal response in [1] (EC50) required 1.8 nM.

The molecule `CC[C@@H]1[C@@H]2CN(C(=O)[C@H](C(C)(C)C)NC(=O)O[C@@H]3C[C@H]3CCCCC(F)(F)c3nc4ccc(OC)cc4nc3O2)[C@@H]1C(=O)N[C@]1(C(=O)NS(=O)(=O)C2(C)CC2)C[C@H]1C(F)F` displayed an EC50 in [2] of 3.3 nM.

Consider `CC(C)OC(=O)[C@H](C)N[P@](=O)(OC[C@H]1O[C@@H](n2ccc(=O)[nH]c2=O)[C@](C)(F)[C@@H]1O)Oc1ccccc1` [SOFOSBUVIR], for which a half-maximal response in series [1] (EC50) required 102 nM.

As to `COC(=O)N[C@H](C(=O)N1CCC[C@H]1c1nc(-c2ccc(-c3ccc(-c4c[nH]c([C@@H]5CCCN5C(=O)[C@@H](NC(=O)OC)C(C)C)n4)cc3)cc2)c[nH]1)C(C)C` [DACLATASVIR], a half-maximal effect on Nonstructural protein 5A (EC50) was put at 2 pM.

For orientation: CC50 means the concentration giving 50% cytotoxicity. One may read the EC90 as the concentration at which the effect reaches the 90% level. Regarding `O=C(CN1C(=O)NC2(CCCCc3ccccc32)C1=O)NO` (stereo not drawn), the half-maximal cytotoxic concentration (CC50) at 144 h in series [3] stood at 125 µM. Besides, the EC50 with dengue virus type 2 was 16.3 µM; with Hepatitis C virus [4], 80 nM; in the series with Trypanosoma brucei, 400 nM; in the series with Trypanosoma cruzi it was > 30 µM; in the series with Hepatitis C virus [13], 100 nM; in the series on Hepatitis C virus [14], 250 nM. Moreover, in series [5], the CC50 at 72 h worked out at 198 µM. Further, the selectivity ratio amounted to 313 in series [6]; 1980 in series [7]; 2480 in [8]; 794 in series [11]; 12 in series [12]. For the same molecule, the EC90 with Trypanosoma brucei was 520 nM. The result with Hepatitis C virus [9] and in the series with Hepatitis C virus [10] was Active.

In the case of `O=C(CN1C(=O)NC2(CCCc3ccccc32)C1=O)NO` (stereo not drawn), the 50% cytotoxic concentration (CC50) at 144 h in [3] amounted to 419 µM. Also, the half-maximal effective concentration (EC50) is 61.5 µM with dengue virus type 2; 2370 nM in the series on Hepatitis C virus [4]; 710 nM with Trypanosoma brucei; > 30 µM in the series with Trypanosoma cruzi; 380 nM in the series on Hepatitis C virus [13]; 1410 nM in the series on Hepatitis C virus [14]. In [5], the cytotoxic concentration (CC50) at 72 h was > 200 µM. Further, the selectivity ratio in series [6] is 590; in series [7], > 526; in [8], > 84; in series [11], > 142; in series [12], > 3. Further, the EC90 in the series with Trypanosoma brucei is 1270 nM; in the series with Trypanosoma cruzi it was > 30 µM.

For `CN1C(=O)N(CC(=O)NO)C(=O)C12CCCc1ccccc12` (stereo not drawn), the half-maximal cytotoxic concentration (CC50) at 144 h in [3] was 28.2 µM. Besides, the CC50 at 72 h in series [5] was determined as 143 µM. The selectivity ratio in series [6] was found to be 15; in series [7] it was 682; in [15], 1; in [11], 99. The EC50 with Trypanosoma brucei amounted to 1910 nM; with Trypanosoma cruzi, 27.6 µM; in the series with Hepatitis C virus [13] it was 210 nM; in the series on Hepatitis C virus [14] it was 1450 nM. Also, the figures for the concentration for an effect of 90% (EC90) with Trypanosoma brucei and in the series with Trypanosoma cruzi were 4690 nM and 42.1 µM, respectively. Also, in the series with Hepatitis C virus [10], the result was Active.

Consider `O=C(CN1C(=O)NC2(CCc3ccccc32)C1=O)NO` (stereo not drawn), for which the CC50 at 144 h in [3] is 268 µM. In addition, the concentration giving a half-maximal response (EC50) with dengue virus type 2 is 96.3 µM; in the series with Hepatitis C virus [4], 2970 nM; with Trypanosoma brucei, 440 nM; with Trypanosoma cruzi, > 30 µM; in the series on Hepatitis C virus [13] it was 580 nM; with Hepatitis C virus [14], 2920 nM. Besides, the CC50 at 72 h in series [5] is > 200 µM. Also, the selectivity ratio was 609 in series [6]; > 345 in series [7]; > 67 in [8]; > 68 in [11]; > 2 in [12]. Besides, the EC90 in the series on Trypanosoma brucei was 800 nM; with Trypanosoma cruzi it was > 30 µM.

Source of the values: ChEMBL document CHEMBL4373658, “Scaffold hybridization strategy towards potent hydroxamate-based inhibitors of Flaviviridae viruses and Trypanosoma species” (Medchemcomm, 2019).
